Key:
[1] = molecular target: equine serum-derived BuChE (eqBuChE) (Equus caballus, UniProt P81908); test: Cholinesterase inhibition assay, BuChE; format: biochemical, horse; details: read-out: BuChE inhibitory activity inhibition (%)
[2] = molecular target: electric eel-derived AChE (eeAChE) (Electrophorus electricus, UniProt O42275); test: Cholinesterase inhibition assay, AChE; format: biochemical; details: read-out: AChE inhibitory activity inhibition (%)
SK-N-SH cells = test: Neuroprotective effect on H2O2-induced decrease in cell viability; format: cell-based; details: Figure 5; H2O2-treated neurons, concentrations of 0.075–0.6 μM
Method in brief: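 Cells challenged with H2O2 and treated with test compound at 0.15 μM. Viability given as % of control, with control set at 100%. Recovery (%) is viability of compound-treated cells minus viability of H2O2-only cells. Data are mean ± SD, n = 3.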

Sequence of equine serum-derived BuChE (eqBuChE) (P81908 whole entry): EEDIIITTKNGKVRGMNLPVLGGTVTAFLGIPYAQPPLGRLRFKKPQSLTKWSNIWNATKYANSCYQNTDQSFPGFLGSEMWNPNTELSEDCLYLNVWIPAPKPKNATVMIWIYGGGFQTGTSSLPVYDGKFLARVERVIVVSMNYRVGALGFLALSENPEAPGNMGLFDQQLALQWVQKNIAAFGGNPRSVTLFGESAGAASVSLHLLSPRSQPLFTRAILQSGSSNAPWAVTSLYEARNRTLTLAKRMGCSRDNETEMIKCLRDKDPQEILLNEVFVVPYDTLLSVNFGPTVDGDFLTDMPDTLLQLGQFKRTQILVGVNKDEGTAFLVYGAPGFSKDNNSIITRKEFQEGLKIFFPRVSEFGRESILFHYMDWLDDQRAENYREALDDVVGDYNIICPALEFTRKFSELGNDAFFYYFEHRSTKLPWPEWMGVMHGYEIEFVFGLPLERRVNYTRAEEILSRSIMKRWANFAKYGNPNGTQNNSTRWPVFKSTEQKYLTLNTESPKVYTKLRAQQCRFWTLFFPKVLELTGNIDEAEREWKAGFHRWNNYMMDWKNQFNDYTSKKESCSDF
Sequence of electric eel-derived AChE (eeAChE) (O42275 24-633): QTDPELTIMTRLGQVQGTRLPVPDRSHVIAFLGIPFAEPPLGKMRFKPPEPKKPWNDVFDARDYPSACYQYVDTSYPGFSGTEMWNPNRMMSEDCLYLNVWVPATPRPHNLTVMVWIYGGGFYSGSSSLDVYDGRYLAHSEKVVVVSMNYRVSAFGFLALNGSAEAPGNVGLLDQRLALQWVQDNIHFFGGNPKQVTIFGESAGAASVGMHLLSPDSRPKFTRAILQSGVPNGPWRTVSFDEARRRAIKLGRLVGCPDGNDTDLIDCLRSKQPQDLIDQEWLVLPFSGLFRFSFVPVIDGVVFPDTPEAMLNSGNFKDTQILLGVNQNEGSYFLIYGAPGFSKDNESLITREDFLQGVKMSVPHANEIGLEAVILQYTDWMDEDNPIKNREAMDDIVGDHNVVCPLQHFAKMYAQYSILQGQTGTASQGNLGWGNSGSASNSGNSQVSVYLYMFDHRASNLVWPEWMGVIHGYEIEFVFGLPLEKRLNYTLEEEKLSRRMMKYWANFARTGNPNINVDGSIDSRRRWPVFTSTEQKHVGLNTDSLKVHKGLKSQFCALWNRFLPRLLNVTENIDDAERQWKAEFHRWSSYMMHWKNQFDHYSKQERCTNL

SMILES | inhibition at 10000 µM [1] [%] | inhibition at 10000 µM [2] [%] | cell viability (SK-N-SH cells) [%]
COC(=O)C1=CO[C@@H](O)[C@@H]2C(CO)=CC[C@H]12 [genipin 1, genipin] | 2.42 ± 0.18 | 4.94 ± 0.05 | > 78
COc1ccc2c3c1O[C@H]1C[C@@H](O)C=C[C@@]31CCN(C)C2 [galantamine] | 96.21 ± 0.18 | – | –
COC(=O)C1=CO[C@@H](O[C@@H]2O[C@H](CO)[C@@H](O)[C@H](O)[C@H]2O)[C@@H]2C(CO)=CC[C@H]12 [geniposide] | 2.09 ± 0.18 | 0.73 ± 0.11 | –
